Reference: ChEMBL document CHEMBL1137566 (J Med Chem, 2007)
Values after ≈ are worked out from the molar mass of the structure shown.

Tests used:
[1] = target: Coagulation factor X (Homo sapiens, UniProt P00742); assay: Binding affinity to human F10a
[2] = target: Prothrombin (Homo sapiens, UniProt P00734); assay: Inhibition of human thrombin
[3] = target: Trypsin (Homo sapiens, UniProt P07477+P07478+P35030); assay: Inhibition of human trypsin; type: protein assay
[4] = Clearance in dog at 0.4 mg/kg, iv and 0.2 mg/kg, po; type: ADME, organism-based, Canis lupus familiaris; details: in vivo
In short: (§1)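 Dog pharmacokinetics from cassette (N-in-one) dosing of compounds as TFA salts: 0.4 mg/kg iv and 0.2 mg/kg po, n = 2 animals.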

[5] = Volume of distribution at steady state in dog at 0.4 mg/kg, iv and 0.2 mg/kg, po; type: ADME, organism-based, Canis lupus familiaris; details: in vivo, read-out: Vdss; in short: as §1
[6] = Half life in dog at 0.2 mg/kg, po; type: ADME, organism-based, Canis lupus familiaris; design: dose 0.2 mg/kg, route oral; details: in vivo; in short: as §1
[7] = (§2) Oral bioavailability in dog at 0.2 mg/kg, po; type: ADME, organism-based, Canis lupus familiaris; details: in vivo; in short: as §1
[8] = Apparent permeability across Caco-2 cells; type: ADME, cell-based; details: human
[9] = species on record: Oryctolagus cuniculus; assay: Inhibition of thrombus formation in rabbit arteriovenous shunt thrombosis model; type: functional, organism-based
[10] = target: T1, Coagulation factor X (Oryctolagus cuniculus, UniProt O19045); assay: Binding affinity to rabbit F10a
T1 sequence (O19045 whole entry): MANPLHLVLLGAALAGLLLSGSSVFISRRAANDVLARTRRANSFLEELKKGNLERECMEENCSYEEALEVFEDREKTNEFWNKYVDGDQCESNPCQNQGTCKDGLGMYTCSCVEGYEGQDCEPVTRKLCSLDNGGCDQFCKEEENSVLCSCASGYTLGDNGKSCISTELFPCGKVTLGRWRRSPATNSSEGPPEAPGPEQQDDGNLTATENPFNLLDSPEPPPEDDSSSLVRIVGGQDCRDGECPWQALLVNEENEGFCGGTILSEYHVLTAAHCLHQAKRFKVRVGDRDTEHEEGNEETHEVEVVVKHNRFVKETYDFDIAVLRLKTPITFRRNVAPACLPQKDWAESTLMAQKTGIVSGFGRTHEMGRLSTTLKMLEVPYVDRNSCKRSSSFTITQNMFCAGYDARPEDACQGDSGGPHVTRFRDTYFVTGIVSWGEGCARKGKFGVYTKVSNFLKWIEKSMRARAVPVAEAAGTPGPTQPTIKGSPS

[11] = Half life in human liver microsomes; type: ADME, Microsome
[12] = Protein binding in human serum by equilibrium dialysis; type: ADME, cell-free; details: read-out: PB (converted)
[13] = Aqueos solubility in saline; type: ADME
[14] = tested on: Canis familiaris; assay: as §2; type: ADME, organism-based, Canis lupus familiaris; details: in vivo; in short: as §1

Sequence of Coagulation factor X (Homo sapiens, UniProt P00742) (P00742 41-179 limits assumed): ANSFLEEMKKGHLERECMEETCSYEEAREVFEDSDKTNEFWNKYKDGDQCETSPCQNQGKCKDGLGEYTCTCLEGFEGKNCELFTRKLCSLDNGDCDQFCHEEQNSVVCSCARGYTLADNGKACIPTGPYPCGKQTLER
Sequence of Coagulation factor X (Homo sapiens, UniProt P00742) (P00742 235-488 limits assumed): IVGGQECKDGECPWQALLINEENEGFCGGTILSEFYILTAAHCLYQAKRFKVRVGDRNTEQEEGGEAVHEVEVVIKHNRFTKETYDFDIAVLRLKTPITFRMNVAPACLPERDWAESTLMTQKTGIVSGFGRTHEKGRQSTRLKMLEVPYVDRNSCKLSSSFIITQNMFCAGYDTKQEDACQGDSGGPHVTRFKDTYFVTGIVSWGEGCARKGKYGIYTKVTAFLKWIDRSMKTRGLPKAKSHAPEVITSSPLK

| Structure (SMILES) | Ki [1] | Ki [2] | Ki [3] | clearance [4] | Vd [5] | half-life [6] | also measured |
| --- | --- | --- | --- | --- | --- | --- | --- |
| COc1ccc(-n2nc(C(F)(F)F)c3c2C(=O)N(c2ccc(-c4ccccc4CN4CC[C@@H](O)C4)cc2)CC3)cc1 | 0.18 nM | 330 nM | > 3000 nM |  |  |  |  |
| COc1ccc(-n2nc(N(C)C)c3c2C(=O)N(c2ccc(-c4ccccc4CN4CC[C@@H](O)C4)cc2)CC3)cc1 | 0.31 nM | 1800 nM | > 3000 nM |  |  |  |  |
| COc1ccc(-n2nc(C(N)=O)c3c2C(=O)N(c2ccc(-c4ccccc4CN4CC[C@@H](O)C4)cc2)CC3)cc1 | 0.07 nM | 140 nM | > 3000 nM | 5.33 mL/min/kg | 1.6 L/kg | 5.6 h | bioavailability [7]: 100%; Papp [8]: 2.3 ×10⁻⁶ cm/s; IC50 [9]: 120 nM |
| CNC(=O)c1nn(-c2ccc(OC)cc2)c2c1CCN(c1ccc(-c3ccccc3CN3CC[C@@H](O)C3)cc1)C2=O | 4.8 nM | 7000 nM | > 3000 nM |  |  |  |  |
| COc1ccc(-n2nc(C(=O)N(C)C)c3c2C(=O)N(c2ccc(-c4ccccc4CN4CC[C@@H](O)C4)cc2)CC3)cc1 | 1.7 nM | 11000 nM | > 3000 nM |  |  |  |  |
| COc1ccc(-n2nc(C(F)(F)F)c3c2C(=O)N(c2ccc(N(C)C(C)=O)cc2)CC3)cc1 | 0.5 nM | > 6300 nM |  |  |  |  |  |
| COc1ccc(-n2nc(C(N)=O)c3c2C(=O)N(c2ccc(N(C)C(C)=O)cc2)CC3)cc1 | 0.61 nM | 2520 nM |  | 46.7 mL/min/kg | 1.7 L/kg | 0.7 h | bioavailability [7]: 56%; Papp [8]: 2.5 ×10⁻⁶ cm/s; Ki [10]: 2.6 nM |
| COc1ccc(-n2nc(C(F)(F)F)c3c2C(=O)N(c2ccc(N(C)C)cc2)CC3)cc1 | 6 nM | > 13400 nM |  |  |  |  |  |
| COc1ccc(-n2nc(C(F)(F)F)c3c2C(=O)N(c2ccc(N4CCCCC4)cc2)CC3)cc1 | 2.1 nM | 3900 nM |  |  |  |  |  |
| COc1ccc(-n2nc(C(F)(F)F)c3c2C(=O)N(c2ccc(N4CCCCCC4=O)cc2)CC3)cc1 | 0.47 nM | 3300 nM |  |  |  |  |  |
| COc1ccc(-n2nc(N)c3c2C(=O)N(c2ccc(-c4ccccc4CN4CC[C@@H](O)C4)cc2)CC3)cc1 | 6.7 nM | 9400 nM | > 3000 nM |  |  |  |  |
| CNCc1ccccc1-c1ccc(N2CCc3c(C(N)=O)nn(-c4ccc(OC)cc4)c3C2=O)cc1 | 0.14 nM |  |  | 21.7 mL/min/kg | 7.4 L/kg | 7.3 h | bioavailability [7]: 56%; Papp [8]: 1.7 ×10⁻⁶ cm/s; IC50 [9]: 445 nM; half-life [11]: > 1.67 h |
| CCN(CC)Cc1ccccc1-c1ccc(N2CCc3c(C(N)=O)nn(-c4ccc(OC)cc4)c3C2=O)cc1 | 0.08 nM |  |  | 40 mL/min/kg | 6.5 L/kg | 3.7 h | bioavailability [7]: 20%; Papp [8]: 2.3 ×10⁻⁶ cm/s |
| CCOC(=O)c1nn(-c2ccc(OC)cc2)c2c1CCN(c1ccc(-c3ccccc3CN3CC[C@@H](O)C3)cc1)C2=O | 3.9 nM | 980 nM | > 3000 nM |  |  |  |  |
| COc1ccc(-n2nc(C(N)=O)c3c2C(=O)N(c2ccc(-c4ccccc4CN4CCC(O)CC4)cc2)CC3)cc1 | 0.29 nM |  |  | 1.67 mL/min/kg | 0.99 L/kg | 4.3 h | bioavailability [7]: 55%; Papp [8]: 4.9 ×10⁻⁶ cm/s; IC50 [9]: 180 nM |
| COc1ccc(-n2nc(C(N)=O)c3c2C(=O)N(c2ccc(-c4ccccc4CN(CCO)CCO)cc2)CC3)cc1 | 0.36 nM |  |  | 8.33 mL/min/kg | 1.09 L/kg | 1.8 h | bioavailability [7]: 15%; Papp [8]: 0.9 ×10⁻⁶ cm/s |
| COc1ccc(-n2nc(C(=O)O)c3c2C(=O)N(c2ccc(-c4ccccc4CN4CC[C@@H](O)C4)cc2)CC3)cc1 | 7.6 nM | > 20000 nM | > 3000 nM |  |  |  |  |
| COc1ccc(-n2nc(NC(=O)OC(C)(C)C)c3c2C(=O)N(c2ccc(-c4ccccc4CN4CC[C@@H](O)C4)cc2)CC3)cc1 | 9.6 nM | 4600 nM | > 3000 nM |  |  |  |  |
| COc1ccc(-n2nc(S(C)(=O)=O)c3c2C(=O)N(c2ccc(-c4ccccc4CN4CC[C@@H](O)C4)cc2)CC3)cc1 | 0.25 nM | 180 nM | > 3000 nM |  |  |  |  |

| Structure (SMILES) | Ki [1] | Ki [2] | Ki [3] | clearance [4] | Vd [5] | half-life [6] | also measured |
| --- | --- | --- | --- | --- | --- | --- | --- |
| COc1ccc(-n2nc(C(N)=O)c3c2C(=O)N(c2ccc(-c4ccccc4CN)cc2)CC3)cc1 | 0.97 nM |  |  |  |  |  | Papp [8]: 1.2 ×10⁻⁶ cm/s |
| Nc1noc2ccc(-n3nc(C(F)(F)F)c4c3C(=O)N(c3ccc(-c5ccccc5CN5CC[C@@H](O)C5)cc3)CC4)cc12 |  |  |  | 5.83 mL/min/kg | 1.6 L/kg | 5.1 h | IC50 [9]: 140 nM; half-life [11]: 0.7 h; fraction unbound [12]: 0.03 |
| COc1ccc(-n2nc(C(N)=O)c3c2C(=O)N(c2ccc(-c4ccccc4CN(C)C)cc2)CC3)cc1 | 0.24 nM |  |  | 33.3 mL/min/kg | 6.1 L/kg | 3.6 h | bioavailability [7]: 56%; Papp [8]: 2.3 ×10⁻⁶ cm/s; IC50 [9]: 175 nM |
| COc1ccc(-n2nc(N(C)C(=O)OC(C)(C)C)c3c2C(=O)N(c2ccc(-c4ccccc4CN4CC[C@@H](O)C4)cc2)CC3)cc1 | 2 nM | 950 nM | > 3000 nM |  |  |  |  |
| CNc1ccc(N2CCc3c(C(F)(F)F)nn(-c4ccc(OC)cc4)c3C2=O)cc1 | 610 nM | > 6300 nM |  |  |  |  |  |
| COc1ccc(-n2nc(C(F)(F)F)c3c2C(=O)N(c2ccc(N4CCCCC4=O)cc2)CC3)cc1 | 0.23 nM | 4400 nM |  |  |  |  |  |
| COc1ccc(-n2nc(C#N)c3c2C(=O)N(c2ccc(-c4ccccc4CN4CC[C@@H](O)C4)cc2)CC3)cc1 | 0.33 nM | 100 nM | > 3000 nM |  |  |  |  |
| COc1ccc(-n2nc(C(F)(F)F)c3c2C(=O)N(c2ccc(N)cc2)CC3)cc1 |  | > 6300 nM |  |  |  |  |  |
| COc1ccc(-n2nc(Cn3nccn3)c3c2C(=O)N(c2ccc(-c4ccccc4CN4CC[C@@H](O)C4)cc2)CC3)cc1 | 0.48 nM | 980 nM | > 3000 nM |  |  |  |  |
| COc1ccc(-n2nc(Cn3cncn3)c3c2C(=O)N(c2ccc(-c4ccccc4CN4CC[C@@H](O)C4)cc2)CC3)cc1 | 0.25 nM | 1900 nM | > 3000 nM |  |  |  |  |
| COc1ccc(-n2nc(Cn3cnnn3)c3c2C(=O)N(c2ccc(-c4ccccc4CN4CC[C@@H](O)C4)cc2)CC3)cc1 | 0.85 nM | 970 nM | > 3000 nM | 43 mL/min/kg | 3.7 L/kg | 1.8 h | bioavailability [7]: 7%; Papp [8]: 0.9 ×10⁻⁶ cm/s |
| COc1ccc(-n2nc(Cn3ncnn3)c3c2C(=O)N(c2ccc(-c4ccccc4CN4CC[C@@H](O)C4)cc2)CC3)cc1 | 1.1 nM | 1000 nM | > 3000 nM |  |  |  |  |
| COc1ccc(-n2nc(-c3nnn[nH]3)c3c2C(=O)N(c2ccc(-c4ccccc4CN4CC[C@@H](O)C4)cc2)CC3)cc1 | 0.63 nM | 12000 nM | > 3000 nM |  |  |  |  |
| CNc1nn(-c2ccc(OC)cc2)c2c1CCN(c1ccc(-c3ccccc3CN3CC[C@@H](O)C3)cc1)C2=O | 1.7 nM | 4800 nM | > 3000 nM |  |  |  |  |
| COc1ccc(-n2nc(C(F)(F)F)c3c2C(=O)N(c2ccc(NC(C)=O)cc2)CC3)cc1 | 180 nM | > 6300 nM |  |  |  |  |  |
| COc1ccc(-n2nc(Cn3ccnn3)c3c2C(=O)N(c2ccc(-c4ccccc4CN4CC[C@@H](O)C4)cc2)CC3)cc1 | 0.67 nM | 12000 nM | > 3000 nM | 41.2 mL/min/kg | 4.9 L/kg | 2.8 h | bioavailability [7]: 24%; Papp [8]: 1.6 ×10⁻⁶ cm/s |
| COc1ccc(-n2nc(C(N)=O)c3c2C(=O)N(c2ccc(-c4ccccc4CN4CCCC4)cc2)CC3)cc1 | 0.3 nM |  |  | 25 mL/min/kg | 5.6 L/kg | 3.5 h | bioavailability [7]: 53%; Papp [8]: 3.5 ×10⁻⁶ cm/s |
| COc1ccc(-n2nc(C(N)=O)c3c2C(=O)N(c2ccc(N4CCCCC4=O)cc2)CC3)cc1 [APIXABAN] |  |  |  | 0.333 mL/min/kg | 0.2 L/kg | 5.8 h | bioavailability [7]: 58%; IC50 [9]: 329 nM; solubility [13]: 50 µg/mL (≈ 109 µM); Ki [10]: 0.17 nM |
| CN(C)Cc1nccn1-c1ccc(NC(=O)c2cc(C(F)(F)F)nn2-c2ccc3onc(N)c3c2)c(F)c1 [RAZAXABAN] |  |  |  |  | 3.4 L/kg | 5.3 h | F [14]: 84%; half-life [11]: 0.633 h; fraction unbound [12]: 0.09 |
